# Screening results: PubChem, several laboratories
# Scp-1 inhibitor – blocks human Scp-1 phosphatase activity | Recombinant Scp1, phosphopeptide, malachite green phosphate absorbance | inhibition, % at 20 µM | 340,000 compounds, 0.88% hits;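 active = inhibition above about 50% at 20 µM, limit read from the data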
# Target sequence (Q9GZU7 76-261 limits assumed): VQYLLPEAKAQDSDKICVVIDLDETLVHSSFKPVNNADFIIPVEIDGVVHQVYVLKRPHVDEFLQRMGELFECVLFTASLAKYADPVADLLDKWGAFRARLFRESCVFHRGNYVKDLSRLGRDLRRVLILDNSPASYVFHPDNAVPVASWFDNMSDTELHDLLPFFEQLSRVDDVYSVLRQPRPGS
#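 Incubation: 45 min enzyme reaction at room temperature / System: truncated SCP-1 phosphatase (76-261aa) / Reagent: Phospho 17-mer peptide substrate / Buffer or medium: Acidic Tris acetate buffer with magnesium and detergent / Signal: absorbance at 630 nm / Doses: one concentration, 20 µM, with 1.0% DMSO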
# DNMT1 block – DNMT1 (human) enzyme inhibition | P26358 | DNMT1 molecular beacon, Hinp1I cleavage, fluorescence | inhibition (reported as % activation of signal), % at 10 µM | 360,000 compounds, 0.83% hits; in the data active = inhibition above about 50%
# LMPTP inh – blocks human LMPTP phosphatase. P24666. recombinant LMPTP-A, OMFP fluorogenic substrate, fluorescence intensity. inhibition, % at 20 µM. 360,000 compounds, 0.22% hits. AID 651560;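 active = compounds that cut the enzyme signal by at least half of the control window in the single-dose screen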
# Target sequence (P24666 whole entry, looked up): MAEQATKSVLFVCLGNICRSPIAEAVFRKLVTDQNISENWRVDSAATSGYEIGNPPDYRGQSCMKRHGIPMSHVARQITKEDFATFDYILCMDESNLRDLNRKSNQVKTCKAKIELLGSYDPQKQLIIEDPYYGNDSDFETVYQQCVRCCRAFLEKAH
#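 Test system – LMPTP-A phosphatase enzyme · Quantity – 0.625 nM LMPTP-A final · Reagent – OMFP substrate, 400 µM final · Dosing – one test concentration per compound, 20 µM, with 3% DMSO overall · Timing – 50 min enzyme reaction at room temperature, protected from light · Detection – fluorescence intensity · Controls – substrate-only low control, DMSO enzyme-plus-substrate high control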
# GRK2 inh – blocks RNA aptamer binding to human GRK2; inhibition of aptamer binding, % at 10 µM; 330,000 compounds, 0.59% hits; P25098; bead flow cytometry, FAM-aptamer displacement from GRK2; AID 488847;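 active = inhibition of aptamer binding above 40%, roughly 3 SD of noise, on plates passing a quality check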;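 also: median bead fluorescence of bound FAM aptamer so fluorescent compounds give negative values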
# SUMO1 PPI mod – modulators of human SUMO1-mediated protein-protein interactions. SUMO1 binding to a labelled peptide, TR-FRET, 1 h. AID 602429. P63165. inhibition, % at 20 µM. 360,000 compounds, 0.33% hits; in the data active = inhibition above about 37%
# Target sequence (P63165 whole entry, looked up): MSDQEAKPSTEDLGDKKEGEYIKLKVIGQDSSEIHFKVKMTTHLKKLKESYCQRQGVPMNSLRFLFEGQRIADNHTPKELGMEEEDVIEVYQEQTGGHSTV
# STEP block – inhibitors of human striatal-enriched phosphatase STEP | inhibition, % at 20 µM | P54829 | recombinant STEP, OMFP fluorogenic substrate, fluorescence | 360,000 compounds, 0.25% hits;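 active = inhibition at 20 µM, scaled per plate between control wells, above about 37%, limit read from the data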
#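 System: isolated STEP enzyme; schedule: 20 min enzyme reaction at room temperature, protected from light; medium: Bis-Tris buffer pH 6.0, 2.5 mM DTT, 0.005% Tween 20; signal: fluorescence, 480/540 nm; dosing: single compound dose of 20 µM, 1% DMSO final; also added: OMFP substrate, 25 µM final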
# Numbers stand for hits; . = inactive; / = no result given; + = active, no number. A selection: hits, their analogues and other compounds. The true share with any hit is near 2.2%.
SMILES,Scp-1 inhibitor,DNMT1 block,LMPTP inh,GRK2 inh,SUMO1 PPI mod,STEP block
O=C(O)c1cccc(N2C(=O)/C(=C/c3ccc(SCc4ccc(Cl)cc4)o3)SC2=S)c1,69.7,83.9,.,/,69.9,.
O=C(CSc1cccc[n+]1[O-])Nc1cc([N+](=O)[O-])ccc1Cl,.,.,.,.,.,.
COc1cccc(CNc2ccc(S(=O)(=O)Nc3nccs3)cc2)c1O,.,.,.,.,37.6,.
CCOC(=O)C1=C(COC(=O)/C=C/c2ccc(OC)cc2)NC(=O)NC1C (stereo unspecified),.,.,.,/,.,.
COCCNc1nc(NCc2cccc(OC)c2OC)c2sccc2n1,/,.,62,/,.,.
CCc1ccc(N2C=C(C(=O)OC)C(c3cccc4ccccc34)C(C#N)=C2N)cc1 (stereo unspecified),/,/,.,/,.,/
C#CCOCCOCCOCCNc1nc(N2CCN(C(=O)CCCCCCCCCCNC(=O)[C@H](CCCCN)n3cc(C)nn3)CC2)nc(N2CCN(C(=O)CCCCCCCCCCNC(=O)[C@@H]([C@H](C)CC)n3cc(CCCCCN)nn3)CC2)n1,/,.,.,.,50.7,.
COc1cc(OC)cc(C(=O)Nc2ccc(N3CCN(C(=O)c4cccs4)CC3)cc2)c1,.,.,.,.,42,.
COc1ccccc1CNc1nc(NCc2cnc(C)cn2)c2sccc2n1,/,.,80,/,.,.
O=C(NC1CCCCC1)C1c2ccccc2OCC(=O)N1Cc1ccc2c(c1)OCO2 (stereo unspecified),/,/,.,/,.,/
CN(C)CCNC(=O)c1cccc(-c2cnc3c(NC=O)cc(/C=C/c4ccccc4)cn23)c1,/,.,.,/,.,.
N#CC(C(=O)Nc1cccc(Cl)c1)=C1Nc2ccccc2N1,.,.,.,.,62,.
O=C(COC(=O)c1ccc(Cl)c(S(=O)(=O)N2CCOCC2)c1)Nc1ccc2[nH]c(=O)[nH]c2c1,.,.,.,.,84,.
Cc1ccc(-c2n[nH]c(=S)n2/N=C/C=C/c2ccccc2[N+](=O)[O-])cc1,.,.,.,.,.,.
CCCCNC(=O)C1(C)CCCCN1C(=O)c1ccc(OC)c(C(F)(F)F)c1 (stereo unspecified),/,.,.,/,.,.
COc1ccc(-n2nc(C(=O)NCc3ccco3)c3c4ccccc4n(C)c3c2=O)cc1,.,.,.,.,.,.
Nc1ncnc2c1ncn2[C@@H]1O[C@H](C(=O)NS(=O)(=O)c2cccc(F)c2)[C@@H](O)[C@H]1O,/,.,.,/,.,.
COc1ccc(N2CCN(Cc3cc(=O)oc4cc5c(cc34)CCCC5)CC2)cc1,.,55.9,.,.,.,.
CC(=O)Nc1ccc(CNc2nc(NC(C)C)nc3ccsc23)cc1,/,.,.,/,.,.
O=C(NCc1ccc(F)cc1)c1cc(C2CCCN(C(=O)C3CCCCC3)C2)on1 (stereo unspecified),/,.,.,/,.,.
N=C1CCC(=N)c2c1c(O)c1ccccc1c2O,.,76,.,.,44,.
Cc1cc(O)c(C=O)c2c1C(=O)Oc1c(CO)c(O)c3c(c1O2)C(O)OC3=O (stereo unspecified),77,57,57,72,103,46
Cc1ccc(-c2c(C#N)c(N)nc3c2CCCCC3)cc1,.,.,.,.,.,.
O=C(c1ccc(CSc2ccc(Cl)cc2)o1)N1CCOCC1,/,.,.,/,.,.
CCCCN(C(=O)Cc1coc2cc(C)c(C)cc12)c1c(N)n(Cc2ccccc2)c(=O)[nH]c1=O,.,.,.,.,.,.
COc1cc(/C=C2\C(=N)N3N=C(S(C)(=O)=O)SC3=NC2=O)ccc1OS(=O)(=O)c1ccccc1,/,/,/,.,/,/
Cc1cc(C)cc(NC(=O)c2ccc(CNc3c(N4CCOCC4)c(=O)c3=O)cc2)c1,.,.,.,.,42,.
CC(C1SC(=S)NC1=O)C1SC(=S)NC1=O (stereo unspecified),/,.,68.2,/,.,.
COc1cc(OC)cc(C2=Cc3ccccc3C(CC(=O)c3ccco3)N2c2ccc(-c3cncnc3)cc2)c1 (stereo unspecified),/,/,.,/,.,/
O=C(N/N=C/c1ccc2c(c1)OCO2)c1cc(-c2ccccc2)nc2ccccc12,.,.,.,.,.,.
